Data as given in ChEMBL document CHEMBL2390947, “New insight into adenosine receptors selectivity derived from a novel series of [5-substituted-4-phenyl-1,3-thiazol-2-yl] benzamides and furamides” (Eur J Med Chem, 2013).

Assays:
[1] = target: T1, Adenosine receptor A2b (Homo sapiens, UniProt P29275); test: Antagonist activity at human adenosine A2B receptor expressed in CHO cells assessed as inhibition of NECA-stimulated adenylyl cyclase activity; format: functional, cell-based
T1 sequence (P29275 whole entry): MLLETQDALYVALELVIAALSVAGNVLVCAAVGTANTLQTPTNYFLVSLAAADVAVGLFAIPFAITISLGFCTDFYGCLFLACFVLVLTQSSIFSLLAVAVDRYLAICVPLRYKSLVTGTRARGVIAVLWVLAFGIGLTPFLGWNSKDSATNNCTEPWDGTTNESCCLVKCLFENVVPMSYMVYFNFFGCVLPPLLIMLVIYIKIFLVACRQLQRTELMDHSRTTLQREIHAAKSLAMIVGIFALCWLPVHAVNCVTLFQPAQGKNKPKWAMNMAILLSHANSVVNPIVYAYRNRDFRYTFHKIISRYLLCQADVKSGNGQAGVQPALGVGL
How it was run: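 Affinity at human A2B receptor taken from inhibition of NECA-stimulated adenylyl cyclase activity. Membranes from stably transfected CHO cells were obtained by a single high-speed spin of the homogenate, resuspended in 50 mM Tris/HCl pH 7.4 and used at once.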

[2] = species: Homo sapiens; test: Selectivity ratio of Ki for human adenosine A1 receptor to Ki for human adenosine A2A receptor
[3] = tested on: adenosine A3/A2A receptor ratio (Homo sapiens); test: Selectivity ratio of Ki for human adenosine A2A receptor to Ki for human adenosine A3 receptor
[4] = target: T2, Adenosine receptor A1 (Homo sapiens, UniProt P30542); test: Displacement of [3H]CCPA from human adenosine A1 receptor expressed in CHO cells; format: cell-based
T2 sequence (P30542 whole entry): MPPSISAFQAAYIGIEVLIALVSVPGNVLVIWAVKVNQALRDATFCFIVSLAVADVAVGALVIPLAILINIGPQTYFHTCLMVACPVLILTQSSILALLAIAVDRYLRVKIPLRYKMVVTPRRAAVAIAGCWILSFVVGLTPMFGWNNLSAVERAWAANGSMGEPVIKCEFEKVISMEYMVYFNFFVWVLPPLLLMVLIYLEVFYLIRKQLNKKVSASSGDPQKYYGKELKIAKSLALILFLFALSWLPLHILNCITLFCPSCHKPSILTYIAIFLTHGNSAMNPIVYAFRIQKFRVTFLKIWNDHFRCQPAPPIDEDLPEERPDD
How it was run: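 Agonist radioligand competition on membranes from CHO cells stably transfected with human A1 receptor (1000 × g spin to clear debris, crude membranes pelleted at 100,000 × g, stored at -80 °C). Tracer 1 nM [3H]CCPA; non-specific binding defined with 1 mM theophylline. Ki computed from competition curves.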

[5] = target: Adenosine receptor A2a (Homo sapiens, UniProt P29274); test: Displacement of [3H]NECA from human adenosine A2A receptor expressed in CHO cells; format: cell-based
How it was run: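 Membranes prepared from stably transfected CHO cells expressing human A2A receptor by two-step centrifugation (1000 × g, then 100,000 × g), frozen and kept at -80 °C. Competition against 30 nM [3H]NECA, with 100 µM R-PIA for non-specific binding. Ki obtained by competition-curve fitting.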

[6] = target: T3, Adenosine receptor A3 (Homo sapiens, UniProt P0DMS8); test: Displacement of [3H]HEMADO from human adenosine A3 receptor expressed in CHO cells; format: cell-based
T3 sequence (P0DMS8 whole entry): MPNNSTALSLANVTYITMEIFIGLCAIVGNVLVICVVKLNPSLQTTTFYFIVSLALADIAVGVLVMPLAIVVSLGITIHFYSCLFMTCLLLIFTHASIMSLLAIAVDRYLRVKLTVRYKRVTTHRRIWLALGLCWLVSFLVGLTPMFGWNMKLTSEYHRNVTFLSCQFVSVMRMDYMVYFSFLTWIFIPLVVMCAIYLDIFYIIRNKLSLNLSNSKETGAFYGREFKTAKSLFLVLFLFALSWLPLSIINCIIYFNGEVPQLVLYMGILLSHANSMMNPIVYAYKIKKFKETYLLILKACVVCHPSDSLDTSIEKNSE
How it was run: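 Human A3 receptor binding in membranes from stably transfected CHO cells (low-speed then 100,000 × g pellet, stored at -80 °C). Radioligand was the agonist [3H]HEMADO at 1 nM; non-specific binding measured with 100 µM R-PIA. Ki values derived from competition experiments.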

[7] = species: Homo sapiens; test: Selectivity ratio of Ki for human adenosine A2B receptor to Ki for human adenosine A3 receptor
[8] = target: T4, Adenosine receptors; A1 & A3 (Homo sapiens) (UniProt P30542+P0DMS8); test: Selectivity ratio of Ki for human adenosine A1 receptor to Ki for human adenosine A3 receptor
[9] = species: Homo sapiens; test: Selectivity ratio of Ki for human adenosine A2A receptor to Ki for human adenosine A3 receptor
[10] = species: Homo sapiens; test: Selectivity ratio of Ki for human adenosine A2A receptor to Ki for human adenosine A2B receptor
[11] = species: Homo sapiens; test: Selectivity ratio of Ki for human adenosine A1 receptor to Ki for human adenosine A2B receptor
[12] = species: Homo sapiens; test: Selectivity ratio of Ki for human adenosine A3 receptor to Ki for human adenosine A2A receptor
[13] = species: Homo sapiens; test: Selectivity ratio of Ki for human adenosine A2A receptor to Ki for human adenosine A1 receptor
[14] = target: T4, Adenosine receptors; A1 & A3 (Homo sapiens); test: Selectivity ratio of Ki for human adenosine A3 receptor to Ki for human adenosine A1 receptor

Chain of Adenosine receptor A2a (P29274 whole entry): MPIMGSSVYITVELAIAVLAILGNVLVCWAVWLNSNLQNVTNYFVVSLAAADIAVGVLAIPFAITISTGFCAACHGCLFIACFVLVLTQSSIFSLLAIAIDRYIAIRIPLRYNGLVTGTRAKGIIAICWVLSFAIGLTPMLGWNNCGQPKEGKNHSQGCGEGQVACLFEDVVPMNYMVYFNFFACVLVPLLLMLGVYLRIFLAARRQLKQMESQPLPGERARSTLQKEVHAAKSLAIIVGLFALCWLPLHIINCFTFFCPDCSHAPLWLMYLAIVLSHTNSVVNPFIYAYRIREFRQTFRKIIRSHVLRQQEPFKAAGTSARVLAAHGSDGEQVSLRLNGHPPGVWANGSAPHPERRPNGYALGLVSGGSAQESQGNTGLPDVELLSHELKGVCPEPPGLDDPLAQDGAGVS

Row | Ki [1] [nM] | Ki [4] [nM] | Ki [5] [nM] | Ki [6] [nM] | Structure (SMILES) | other results
1 | 8000 | 536 | 179 | 918 | CN(C)c1nc(N)nc(-c2sc(NC(=O)c3ccco3)nc2-c2ccccc2)n1 | Ratio Ki [2]: 3; Ratio Ki [3]: 5
2 | > 10000 | > 10000 | > 10000 | > 10000 | COc1ccc(C(=O)Nc2nc(-c3ccccc3)c(-c3nc(N)c4c5c(sc4n3)CCCC5)s2)cc1 | –
3 | > 10000 | > 10000 | > 10000 | > 10000 | Cc1ccc(C(=O)Nc2nc(-c3ccccc3)c(-c3nc(N)c4c5c(sc4n3)CCCC5)s2)cc1 | –
4 | > 10000 | > 10000 | 8780 | 3930 | O=C(Nc1nc(-c2ccccc2)c(-c2nc3ccccc3c(=O)[nH]2)s1)c1ccco1 | –
5 | > 30000 | 3630 | 562 | 816 | Cc1ccc(C(=O)Nc2nc(-c3ccccc3)c(-c3nc(N)nc(N(C)C)n3)s2)cc1 | –
6 | > 10000 | 177 | 552 | 1870 | O=C(Nc1nc(-c2ccccc2)c(C(=O)c2cccnc2)s1)c1ccco1 | –
7 | > 10000 | > 30000 | > 30000 | 1380 | Cc1ccc(C(=O)Nc2nc(-c3ccccc3)c(-c3nc(N)c4c(C)c(C)sc4n3)s2)cc1 | –
8 | > 10000 | > 10000 | > 100000 | > 10000 | Cc1sc2nc(-c3sc(NC(=O)c4ccco4)nc3-c3ccccc3)[nH]c(=O)c2c1C | –
9 | > 10000 | 801 | 327 | 567 | CN(C)c1nc(N)nc(-c2sc(NC(=O)c3ccccc3)nc2-c2ccccc2)n1 | –
10 | > 10000 | 12000 | 5950 | 746 | Cc1sc2nc(-c3sc(NC(=O)c4ccco4)nc3-c3ccccc3)nc(N)c2c1C | Ratio Ki [7]: > 13; Ratio Ki [8]: 16; Ratio Ki [9]: 8
11 | > 10000 | > 100000 | > 30000 | 2470 | COc1ccc(C(=O)Nc2nc(-c3ccccc3)c(-c3nc(N)c4c(C)c(C)sc4n3)s2)cc1 | –
12 | 841 | 276 | 193 | 2040 | O=C(Nc1nc(-c2ccccc2)c(-c2ccccn2)s1)c1ccco1 | Ratio Ki [10]: 0.23; Ratio Ki [11]: 0.33
13 | > 10000 | 10400 | 2010 | 2640 | COc1ccc(C(=O)Nc2nc(-c3ccccc3)c(-c3nc(N)nc(N(C)C)n3)s2)cc1 | –
14 | > 10000 | 688 | 128 | 201 | COc1ccc(C(=O)Nc2nc(-c3ccccc3)c(C(=O)c3ccccn3)s2)cc1 | Ratio Ki [12]: 1.6; Ratio Ki [2]: 5.7
15 | 9110 | 406 | 74.7 | 951 | O=C(Nc1nc(-c2ccccc2)c(C(=O)c2ccccn2)s1)c1ccco1 | Ratio Ki [12]: 13; Ratio Ki [2]: 5
16 | > 10000 | > 10000 | > 10000 | > 10000 | Nc1nc(-c2sc(NC(=O)c3ccccc3)nc2-c2ccccc2)nc2sc3c(c12)CCCC3 | –
17 | > 10000 | 7240 | 4870 | 676 | Cc1sc2nc(-c3sc(NC(=O)c4ccccc4)nc3-c3ccccc3)nc(N)c2c1C | –
18 | 2.78 | 0.58 | 6.65 | 9.36 | O=C(Nc1nc(-c2ccccc2)c(-c2ccncc2)s1)c1ccco1 | Ratio Ki [13]: 11; Ratio Ki [14]: 16
19 | > 10000 | > 10000 | > 10000 | > 10000 | COc1ccc(C(=O)Nc2nc(-c3ccccc3)c(C(=O)c3cccnc3)s2)cc1 | –
20 | > 10000 | > 10000 | 14400 | 36600 | Nc1nc(-c2sc(NC(=O)c3ccco3)nc2-c2ccccc2)nc2sc3c(c12)CCCC3 | –
